# From PubChem BioAssay
# PAFAH2 inh – inhibitors of human PAFAH2; Q99487; AID 492956; hit rate 0.99% among 340,000; inhibition, % at 3.39 µM; recombinant PAFAH2, FP-rhodamine activity probe, fluorescence polarization;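 active means inhibition above the mean over all tested compounds plus 3 SD, cut at about 30% in these data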;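 further: inhibitors block probe labeling of enzyme so polarization drops; 0% = enzyme with DMSO and 100% = wells lacking PAFAH2 protein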
# PAFAH1B3 inh – blocks human PAF acetylhydrolase 1B catalytic subunit 3; inhibition, % at 3.39 µM; AID 492972; hit rate 0.28% among 340,000; recombinant PAFAH1B3, FP-rhodamine probe, fluorescence polarization;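 active means inhibition above the screen-wide average of all tested compounds plus 3 SD, cut at about 25% in these data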;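 further: 0% = enzyme with DMSO only and 100% = wells lacking PAFAH1B3 protein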
# pPAFAH FP inh – pPAFAH (human) enzyme inhibition. recombinant pPAFAH, FP-rhodamine probe fluorescence polarization. inhibition, % at 3.39 µM. hit rate 1.5% among 330,000. AID 463082;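 active means inhibition above the mean inhibition across the screen plus 3 SD, cut at about 25% in these data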;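 further: inhibitors block binding of the rhodamine activity-based probe so polarization drops; 0% = enzyme with DMSO and 100% = wells lacking pPAFAH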
# Target sequence (Q13093 whole entry, looked up): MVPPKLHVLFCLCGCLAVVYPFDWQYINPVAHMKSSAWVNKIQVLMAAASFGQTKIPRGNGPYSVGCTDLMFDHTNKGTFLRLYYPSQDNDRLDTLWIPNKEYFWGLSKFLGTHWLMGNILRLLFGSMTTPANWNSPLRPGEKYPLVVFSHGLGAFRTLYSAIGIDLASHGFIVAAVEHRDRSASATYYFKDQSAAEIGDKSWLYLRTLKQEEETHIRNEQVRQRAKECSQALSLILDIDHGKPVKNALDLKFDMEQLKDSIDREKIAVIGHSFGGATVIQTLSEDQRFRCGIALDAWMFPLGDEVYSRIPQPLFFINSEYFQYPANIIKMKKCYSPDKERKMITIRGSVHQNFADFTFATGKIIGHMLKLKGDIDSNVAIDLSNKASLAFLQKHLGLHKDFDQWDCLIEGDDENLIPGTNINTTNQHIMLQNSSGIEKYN
# ARFGAP1 inh – inhibitors of rat ARFGAP1 | Q62848 | Arfgap1-stimulated ARF1 GTP hydrolysis, GDP FP detection | inhibition, % at 16.5 µM | hit rate 0.26% among 360,000 | AID 651572;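 active means inhibition above a per-plate limit, mean inhibition of low control wells plus 3 SD, cut at about 25% in these data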;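 further: 0% = DMSO wells with enzyme and 100% = wells lacking Arfgap1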
# Target sequence (Q62848 1-136 limits assumed): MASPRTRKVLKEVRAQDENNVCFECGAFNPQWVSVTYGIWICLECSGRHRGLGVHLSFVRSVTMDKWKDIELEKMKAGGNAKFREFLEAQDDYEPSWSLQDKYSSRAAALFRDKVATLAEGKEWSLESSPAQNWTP
#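 System: truncated rat Arfgap1 GAP domain / Medium: HEPES-based buffer, pH 7.5 / Also added: N-terminally truncated human ARF1-GTP substrate / Incubation: enzyme reaction 120 min at 25 °C after 20 min preincubation / Measured by: FP of antibody-bound GDP Alexa 633 tracer, ex 620/em 688 nm / Replicates: singlicate, each compound tested once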
# ASAP1 GAP inh – blocks human ASAP1-stimulated Arf1 GTP hydrolysis | Q9ULH1 | GDP FP detection | inhibition, % at 16.5 µM | hit rate 0.19% among 360,000 | AID 624377; in the data active means inhibition above about 25%;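 further: 0% = vehicle with enzyme and substrate and 100% = no enzyme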
# PAFAH1B2 inh – PAFAH1B2 (human) inhibition | recombinant PAFAH1B2, FP-rhodamine activity probe, fluorescence polarization | P68402 | AID 492953 | inhibition, % at 3.39 µM | hit rate 1.2% among 340,000;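 active means inhibition above the mean of all tested compounds plus 3 SD, cut at about 24% in these data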;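 further: 0% = enzyme with DMSO and 100% = wells lacking PAFAH1B2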
# PAFAH2 FP conf – PAFAH2 (human) inhibition, confirmed. shares compounds with PAFAH2 inh. recombinant PAFAH2, FP-rhodamine activity probe, fluorescence polarization. hit rate 65% among 2,300. inhibition, % at 3.39 µM;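 active means mean inhibition over three repeats above a set limit taken from the earlier primary screen, cut at about 30% in these data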;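 further: inhibitor blocks binding of rhodamine activity probe so polarization falls; 0% = enzyme with DMSO and 100% = wells lacking PAFAH2 protein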
# * hit, by the source's call; nt = not tested or not shown. In the library only some 2.7% were active in any assay of this set; here they are far more common.
SMILES,PAFAH2 inh,PAFAH1B3 inh,pPAFAH FP inh,ARFGAP1 inh,ASAP1 GAP inh,PAFAH1B2 inh,PAFAH2 FP conf
Cc1cc(N2CCNC[C@@H]2C)ccc1N1CCN(Cc2ccccc2)[C@H](C)C1,nt,nt,nt,2,-7,nt,nt
COc1cccc(NC(=O)COC(=O)c2cc(S(=O)(=O)N3CCOCC3)ccc2C)c1,35*,6,3,7,10,1,21
CC(NC(=O)c1ccc(N(C)C)cc1)C1CC2CCC1C2 (stereo not drawn),46*,0,nt,1,-3,12,33*
CCOC(=O)C1=C(C(=O)OCC)C2N(Cc3ccccc3)c3ccccc3[C@@]23C[C@@H](C(=O)OC)N(S(=O)(=O)c2ccc(C(F)(F)F)cc2)C3=N1 (stereo partly drawn),nt,nt,nt,15,7,nt,nt
CCN1CC(O)=C(c2nc3ccccc3s2)C1=N,52*,5,21,3,3,0,23
CSc1ccc(Cl)c(C(=O)OCC(=O)NCC(C)C)c1,43*,0,3,-4,4,-1,30*
O=C(CC12CC3CC(CC(C3)C1)C2)NCC(=O)N1CCc2ccccc2C1,81*,9,10,2,4,12,71*
CC(C)(C)OC(=O)N1CCC2CCN(S(C)(=O)=O)CC21 (stereo not drawn),nt,nt,nt,6,5,nt,nt
O=C(COC(=O)c1ccc(Cl)nc1)NNC(=O)c1ccc(Br)cc1,9,11,4,-2,-7,14,nt
COC(=O)C1=C(C)N(Cc2cccc(C(F)(F)F)c2)C(=NCc2ccccc2C(F)(F)F)NC1c1ccc(Cl)cc1 (stereo not drawn),nt,nt,nt,4,-3,nt,nt
O=C(COC(=O)/C=C/c1ccc(F)cc1)NC1CCCCCC1,89*,3,12,6,18,0,81*
Cc1c(Cl)cccc1NCC(=O)NN=C1CCCC1,3,3,1,-3,-5,-2,nt
O=C(NCC1CCCO1)c1ccc2c(c1)N(Cc1ccc(Cl)cc1)CCS2 (stereo not drawn),nt,nt,nt,8,5,nt,nt
COC(=O)N/N=C/c1cc(N=Nc2ccccc2)ccc1O,8,8,11,8,-5,6,nt
CCSc1n[nH]c(=O)n1C,nt,nt,nt,6,7,nt,nt
CCOc1ccc(Br)cc1S(=O)(=O)Nc1ccc(C(=O)OCC(=O)Nc2ccc(C#N)cc2)cc1,36*,-41,-12,12,11,-14,30*
C=CCNC(=O)c1onc(CSc2ccccc2C)c1C(=O)O,36*,2,2,4,-1,2,26
COc1ccc(C(=O)O/N=C(/c2ccccc2)c2ccncc2)cc1OC,74*,6,2,-3,4,14,80*
O=c1c(C(c2c(O)nc3n(c2=O)CCS3)c2cccc3ccccc23)c(O)nc2n1CCS2,37*,-3,-5,7,16,3,26
Cc1nn(-c2ccccc2)c(C)c1C(=O)OCC(=O)Nc1ccccc1,55*,3,2,7,4,7,43*
CC1CCc2sc(C(=O)OCC(=O)NCc3ccccc3)cc2C1 (stereo not drawn),38*,8,9,-3,1,3,40*
CCOc1ccc2ccccc2c1/C=N/NC(=O)c1cc(C)[nH]n1,49*,-4,1,10,12,1,15
COc1ccc(CCN2CC(C(=O)N(C)Cc3cccnc3)CC2=O)cc1OC (stereo not drawn),2,3,-3,-8,-13,-4,nt
CN(C)S(=O)(=O)c1cccc(C(=O)OCC(=O)Nc2ccc3c(c2)OCCO3)c1,41*,-2,11,-2,0,2,40*
Cc1nc2cc(C(=O)OCC(=O)NC3CCS(=O)(=O)C3)ccc2n1-c1ccccc1 (stereo not drawn),-5,2,9,-11,-4,4,nt
SMILES,PAFAH2 inh,PAFAH1B3 inh,pPAFAH FP inh,ARFGAP1 inh,ASAP1 GAP inh,PAFAH1B2 inh,PAFAH2 FP conf
O=C1C(=Cc2ccco2)CCC1=Cc1ccco1,56*,5,nt,-26,-13,4,18
COC(=O)C1=C(C)N(Cc2ccc(C(F)(F)F)cc2)C(=NCc2ccccc2)NC1c1ccccc1 (stereo not drawn),nt,nt,nt,4,12,nt,nt
COCCN(CC1CCCN(C2Cc3ccccc3C2)C1)C(=O)c1cccc(C)c1 (stereo not drawn),32*,-3,5,4,-13,2,19
O=c1c2sccc2[nH]c(=S)n1Cc1ccccc1,63*,5,4,10,4,1,52*
CC(C)C[C@H]1COc2cc(N3CCOCC3)ccc2S(=O)(=O)N1,nt,nt,nt,13,-15,nt,nt
COc1cc(OC)c(C2SCCN2S(=O)(=O)c2ccc(F)cc2)cc1OC (stereo not drawn),0,10,0,-3,7,6,nt
Cc1ccc(CSc2nnc(SCC(=O)N/N=C/c3c[nH]c4ccccc34)s2)cc1,30*,2,nt,4,13,4,31*
COc1ccccc1/C=C/C(=O)OCC(=O)N1CCc2ccccc21,77*,5,1,11,6,2,71*
CCOc1ncccc1C(=O)OCC(=O)Nc1ccc2c(c1)OCO2,32*,-1,22,2,14,4,36*
O=C(CSc1nnc(-c2ccccc2)n1-c1ccccc1)c1cccs1,43*,13,-4,-8,-11,16,29
CCOC(=O)C1=CCC(c2ccc(C#N)cc2)N(S(=O)(=O)c2ccc(C)cc2)C1 (stereo not drawn),nt,nt,nt,3,-8,nt,nt
CCN(CC)C(=O)C1=C(C)N(Cc2ccc(OC)cc2)C(=O)C(CC(=O)NC2CCCCC2)C1 (stereo not drawn),nt,nt,nt,-19,1,nt,nt
CC1(C)Cc2c(C#N)c(N)sc(=S)c2CS1,12,7,14,9,-10,6,nt
COC(=O)[C@]12C[C@H](CC(=O)N3CCSCC3)C(=O)N(Cc3ccccc3)C1=C[C@H](C(C)C)O[C@@H]2C1CC1,nt,nt,nt,0,-8,nt,nt
C=CCn1c(SCc2ccc(F)cc2)nc2c1c(=O)[nH]c(=O)n2C,3,1,1,-7,6,6,nt
Cc1ccc(S(=O)(=O)N2C3CCCCC3O[C@H]2CC(=O)c2cccc3ccccc23)cc1 (stereo partly drawn),nt,nt,nt,-12,2,nt,nt
C[C@@H]1CCCCO[C@@H](CN(C)C(=O)Nc2ccc(C(F)(F)F)cc2)[C@@H](C)CN([C@H](C)CO)C(=O)c2cc(NS(=O)(=O)c3ccc(Cl)cc3)ccc2O1,nt,nt,nt,6,5,nt,nt
CCC(C)(C)n1nnnc1C(c1cc2ccc(OC)cc2[nH]c1=O)N1CCc2ccccc2C1 (stereo not drawn),1,5,23,13,3,2,nt
O=C(COC(=O)c1ccc2ncsc2c1)Nc1cc(Cl)ccc1F,66*,4,nt,21,8,2,60*
Cc1ccc(-c2ccc(CCC(=O)O)n2-c2ccc(O)cc2)cc1,-5,6,21,0,8,13,nt
CCCCc1c(-c2ccccc2OC)ncn1Cc1ccc(C)cc1,nt,nt,nt,-10,-1,nt,nt
